From ChEMBL document CHEMBL1124422, “Antitumor and antiviral activity of synthetic alpha- and beta-ribonucleosides of certain substituted pyrimido[5,4-d]pyrimidines: a new synthetic strategy for exocyclic aminonucleosides” (1989)

How the values were obtained:
[1] = Effect on de novo purine biosynthesis when [14C]formate was incorporated to WI-L2 cells at 50 uM with preincubation time of 8 h; assay type: functional, Homo sapiens
Method in brief: (§1)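 Cells were preincubated with drug at 37 °C, then labelled with [14C]formate. De novo purine synthesis was read as label incorporated into cellular and excreted purines (hot acid-soluble fraction).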

[2] = organism: Homo sapiens; assay: Effect on de novo purine biosynthesis when [14C]formate was incorporated to WI-L2 media at 50 uM with preincubation time of 8 h; assay type: functional
Method in brief: (§2)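 WI-L2 cells preincubated with drug at 37 °C before [14C]formate labeling. Read-out: [14C]formate incorporation into cellular and excreted purines (hot acid-soluble fraction). Cells grown in RPMI 1640 with 5% dialyzed fetal bovine serum, 20 mM NaHEPES pH 7.5, 2 mM glutamine, and kept in log phase between 0.5 and 12×10^5 cells/mL.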

[3] = Effect on de novo purine biosynthesis when [14C]formate was incorporated to fraction WI-L2 cells at 25 uM with preincubation time of 4 h; assay type: functional, Homo sapiens
Method in brief: (§3)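 WI-L2 cells (or adenosine kinase-deficient mutant) kept in log phase in RPMI 1640 with 5% dialyzed FBS, 20 mM NaHEPES pH 7.5, 2 mM glutamine; preincubated with drug at 37 °C, then labeled with [14C]formate. De novo purine synthesis read as [14C]formate incorporation into cellular (hot acid-soluble) and excreted purines, scored as inhibition.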

[4] = system: LoVo; assay: Inhibitory concentration of compound that inhibits tumor cell growth by 50% in Human colon carcinoma (LoVo/L) cell line; assay type: functional; details: read-out: ID50 (the source's name)
Method in brief: (§4)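 Incubation was 3 days for L1210 and WI-L2 and 5 days for LoVo/L. MTT was added for 2 to 5 h and formazan was read by absorbance. ID50 is the concentration giving 50% of untreated control growth.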

[5] = system: WIL2; assay: Inhibitory concentration of compound that inhibits tumor cell growth by 50% in Human B-lymphoblast (WI-L) cell line; assay type: functional; details: read-out: ID50 (the source's name); method in brief: as §4
[6] = system: Vero; assay: In vitro antiviral activity against Parainfluenza 3 (C243 strain)cell line in Vero cells; assay type: functional, Chlorocebus sabaeus
[7] = system: Vero; assay: In vitro antiviral activity against herpes simplex virus type 2 (MS strain) cell line in Vero cells; assay type: functional, Chlorocebus sabaeus
[8] = system: HeLa; assay: In vitro antiviral activity against Vaccinia virus (Elstree strain) cell line in HeLa cells; assay type: functional, Homo sapiens
[9] = system: L1210; assay: Inhibitory concentration of compound that inhibits tumor cell growth by 50% in Murine leukemia (L1210) cell line; assay type: functional; details: Mus musculus, read-out: ID50 (the source's name); method in brief: as §4
[10] = Effect on de novo purine biosynthesis when [14C]formate was incorporated to WI-L2 cells at 2.5 uM with preincubation time of 8 h; assay type: functional, Homo sapiens; method in brief: as §3
[11] = organism: Homo sapiens; assay: Effect on de novo purine biosynthesis when [14C]formate was incorporated to WI-L2 media at 0.25 uM with preincubation time of 8 h; assay type: functional; method in brief: as §3
[12] = Effect on de novo purine biosynthesis when [14C]-formate was incorporated into WI-L2 cells at 50 uM with pre-incubation time of 8 h; assay type: functional, Homo sapiens; method in brief: as §1
[13] = organism: Homo sapiens; assay: Effect on de novo purine biosynthesis when [14C]-formate was incorporated into WI-L2 media at 50 uM with pre-incubation time of 8 h; assay type: functional; method in brief: as §2
[14] = organism: Homo sapiens; assay: Effect on de novo purine biosynthesis when [14C]formate was incorporated to WI-L2 media at 2.5 uM with preincubation time of 8 h; assay type: functional; method in brief: as §3
[15] = Effect on de novo purine biosynthesis when [14C]formate was incorporated to WI-L2 cells at 0.25 uM with preincubation time of 8 h; assay type: functional, Homo sapiens; method in brief: as §3
[16] = system: Vero; assay: In vitro antiviral activity against Parainfluenza 3 (C243 strain) cell line in Vero cells; assay type: functional, Chlorocebus sabaeus
[17] = Effect on de novo purine biosynthesis when [14C]-formate was incorporated to WI-L2 cells at 25 uM with preincubation time of 4 h; assay type: functional, Homo sapiens; method in brief: as §3
[18] = organism: Homo sapiens; assay: Effect on de novo purine biosynthesis when [14C]-formate was incorporated to WI-L2 media at 2.5 uM with pre-incubation time of 8 h; assay type: functional; method in brief: as §3
[19] = organism: Homo sapiens; assay: Effect on de novo purine biosynthesis when [14C]-formate was incorporated to WI-L2 media at 0.25 uM with pre-incubation time of 8 h; assay type: functional; method in brief: as §3

Row | SMILES | IC50 [4] [nM] | IC50 [5] [nM] | Virus rating [6] | Virus rating [7] | Virus rating [8] | IC50 [9] [nM] | Control [10] [%] | also measured
1 | OC[C@H]1OC(Nc2ncnc3c(O)ncnc23)[C@H](O)[C@@H]1O (some centres not stated) | – | – | – | – | – | – | – | Control [1]: 98.2%; Control [2]: 106%
2 | COc1ncnc2c(N[C@H]3O[C@H](CO)[C@@H](O)[C@H]3O)ncnc12 | 18700 | 2500 | 0.7 | 0.1 | 0.9 | 2900 | – | Control [3]: 98.2%
3 | Nc1nc(NC2O[C@H](CO)[C@@H](O)[C@H]2O)c2ncnc(N)c2n1 (some centres not stated) | – | – | – | – | – | – | 91.2 | Control [11]: 89.8%
4 | Nc1ncnc2c(NC3O[C@H](CO)[C@@H](O)[C@H]3O)nc(Cl)nc12 (some centres not stated) | – | – | – | – | – | – | – | Control [12]: 16.4%; Control [13]: 43.4%
5 | CN(C)c1ncnc2c(NC3O[C@H](CO)[C@@H](O)[C@H]3O)ncnc12 (some centres not stated) | – | – | – | – | – | – | – | Control [1]: 50.7%; Control [2]: 85.8%
6 | Nc1ncnc2c(N[C@@H]3O[C@H](CO)[C@@H](O)[C@H]3O)ncnc12 | 7000 | 200 | – | 0.8 | 1.3 | 800 | 29.9 | Control [14]: 54.6%; Control [15]: 79.5%; Control [11]: 71.9%; Virus rating [16]: 0.7
7 | Nc1ncnc2c(N[C@H]3O[C@H](CO)[C@@H](O)[C@H]3O)ncnc12 | 1000 | 250 | 1.4 | 0.2 | 1 | 380 | – | –
8 | COc1ncnc2c(N[C@@H]3O[C@H](CO)[C@@H](O)[C@H]3O)ncnc12 | 280 | 60 | 0.7 | 0.2 | 1 | 40 | 2.7 | Control [17]: 4.3%; Control [15]: 41.9%; Control [18]: 41.8%; Control [19]: 63%
